Series [1] in a line: Toxicity in ip dosed albino Sprague-Dawley rat assessed as behavioral toxicity after 0.25 to 4 hrs. To be noted: in vivo. The format is organism-based. An outline of the steps:
(§1)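 Male albino Sprague-Dawley rats dosed ip or orally, scored for behavioral toxicity (neurological impairment). TD50 is in mg/kg, taken at the time of peak effect.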

The nature of series [2]: Toxicity in po dosed albino Sprague-Dawley rat assessed as behavioral toxicity after 0.25 to 4 hrs. As to conditions: in vivo. The format is organism-based. The gist of the method:
as §1

The subject of series [3] is Mus musculus. Put plainly: Anticonvulsant activity against ip dosed albino CF1 mouse after 0.5 hrs by maximal electroshock seizure test. Type of series: functional.
Series [4] concerns Mus musculus. Put plainly: Toxicity in ip dosed albino CF1 mouse after 0.5 to 2 hrs by rotorod test. The format is organism-based. As to conditions: in vivo. For orientation: In the rotarod test animals must keep their balance on a rotating rod.
Series [5] relates to Mus musculus. Nature of the series: Anticonvulsant activity against ip dosed albino CF1 mouse after 0.5 to 2 hrs by 6 Hz psychomotor seizure test. Type of series: functional.
Series [6] deals with Rattus norvegicus. Put plainly: Anticonvulsant activity against po dosed albino Sprague-Dawley rat after 0.25 to 4 hrs by maximal electroshock seizure test. Type of series: functional. The gist of the method:
(§2)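 Male albino Sprague-Dawley rats dosed ip or orally under the NIH Anticonvulsant Screening Program, tested by maximal electroshock seizure.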
In general terms: Protection in the maximal electroshock model is a classic sign of anticonvulsant action.

Series [7] concerns Rattus norvegicus. Nature of the series: Anticonvulsant activity against ip dosed albino Sprague-Dawley rat after 0.25 to 4 hrs by maximal electroshock seizure test. The format is functional. The gist of the method: as §2
Series [8] relates to Mus musculus. Put plainly: Anticonvulsant activity against ip dosed albino CF1 mouse after 0.5 to 1 hr by 6 Hz psychomotor seizure test. Type of series: functional.
Series [9] concerns Mus musculus. Nature of the series: Anticonvulsant activity against ip dosed albino CF1 mouse after 0.25 to 0.5 hrs by maximal electroshock seizure test. Type of series: functional.
A short description of series [10]: Toxicity in ip dosed albino CF1 mouse after 0.25 to 4 hrs by rotorod test. To be noted: in vivo. The format is organism-based.
Series [11] concerns Mus musculus. Put plainly: Anticonvulsant activity against ip dosed albino CF1 mouse after 0.5 to 4 hrs by subcutaneous pentylenetetrazol test. Type of series: functional.
The subject of series [12] is Mus musculus. Put plainly: Anticonvulsant activity against ip dosed albino CF1 mouse after 1 to 4 hrs by 6 Hz psychomotor seizure test. The format is functional.
Series [13] relates to Mus musculus. Nature of the series: Anticonvulsant activity against ip dosed albino CF1 mouse after 4 hrs by maximal electroshock seizure test. Type of series: functional.
For series [14], the system named is Mus musculus. Put plainly: Anticonvulsant activity against ip dosed albino CF1 mouse after 0.25 to 4 hrs by subcutaneous pentylenetetrazol test. The format is functional.
Series [15] deals with Mus musculus. Nature of the series: Anticonvulsant activity against ip dosed albino CF1 mouse after 1 hr by 6 Hz psychomotor seizure test. The format is functional.
The test system of series [16] is Mus musculus. Nature of the series: Anticonvulsant activity against ip dosed albino CF1 mouse after […] by maximal electroshock seizure test. Type of series: functional.
Series [17] relates to Mus musculus. Nature of the series: Toxicity in ip dosed albino CF1 mouse after 6 hrs by rotorod test. Type of series: organism-based. As to conditions: in vivo.
For series [18], the system named is Rattus norvegicus. Put plainly: Toxicity in ip dosed albino Sprague-Dawley rat assessed as behavioral toxicity after 2 hrs. The format is organism-based. To be noted: in vivo. The gist of the method:
as §1

The nature of series [19]: Inhibition of Na+ channel in mouse CAD cells assessed as slow inactivation by whole cell voltage clamp technique. The format is cell-based. The gist of the method: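 CAD cells (Ham's F12/EMEM, 8% FBS, 37 °C, 5% CO2) by whole-cell voltage clamp at room temperature. Na+ channel slow inactivation measured at −50 mV; IC50 is the concentration at which half of the channels reach a slow-inactivated state.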

For series [20], the species on record is Rattus norvegicus. Put plainly: Protective index, ratio of TD50 for albino Sprague-Dawley rat to ED50 for albino Sprague-Dawley rat. The format is functional. An outline of the steps:
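Protective index is TD50/ED50, both from orally dosed male Sprague-Dawley rats. TD50 is for behavioral toxicity and ED50 is for maximal electroshock seizure.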

Series [21] relates to CAD. Nature of the series: Inhibition of Na+ channel in mouse CAD cells assessed as hyperpolarizing shift at 1 uM by whole cell voltage clamp technique (reference value: -71.6 +/- 0.6 mV). The format is cell-based. An outline of the steps: (§3)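 Steady-state fast inactivation in CAD cells by whole-cell voltage clamp at room temperature. Cells held at −80 mV, given 500-ms prepulses from −120 to −10 mV in 10-mV steps, then a 20-ms step to 0 mV. Curves fitted with a single Boltzmann; V1/2 shift compared with 0.1% DMSO by ANOVA and Dunnett's test. Mean ± SEM.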

The species entered for series [22] is Rattus norvegicus. Nature of the series: Inhibition of Na+ channel in rat embryonic cortical neurons assessed as frequency-dependent inactivation at 20 uM by whole cell voltage clamp technique relative to control.
For series [23], the species on record is Rattus norvegicus. Nature of the series: Inhibition of Na+ channel in rat embryonic cortical neurons assessed as steady state activation at 20 uM by whole cell voltage clamp technique relative to control. An outline of the steps:
(§4)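 Embryonic day 19 rat cortical neurons by whole-cell voltage clamp at room temperature, with protocols mostly as for CAD cells. 20 μM compared with 0.1% DMSO. Activation from 15-ms pulses, −70 to +80 mV; conductance G = I/(Vm − Vrev); Boltzmann fits giving V1/2 and k. Mean ± SEM; ANOVA with post-hoc test.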

The subject of series [24] is Mus musculus. Nature of the series: Anticonvulsant activity against ip dosed albino CF1 mouse after 4 hrs by subcutaneous pentylenetetrazol test. The format is functional. As to conditions: albino CF1, 4 h.
Series [25] deals with CAD. Put plainly: Inhibition of Na+ channel in mouse CAD cells assessed as frequency-dependent inactivation at 10 uM by whole cell voltage clamp technique relative to control. Type of series: cell-based. An outline of the steps:
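Frequency (use)-dependent inhibition of Na+ currents in CAD cells by whole-cell voltage clamp at room temperature. Current trend and amplitude at 10 μM compared with control.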

In series [26] the test system is Rattus norvegicus. Nature of the series: Anticonvulsant activity against ip dosed albino Sprague-Dawley rat after 2 hrs by maximal electroshock seizure test. The format is functional. The gist of the method: as §2
Series [27] deals with CAD. Put plainly: Inhibition of Na+ channel in mouse CAD cells assessed as hyperpolarizing shift at 30 uM by whole cell voltage clamp technique (reference value: -71.6 +/- 0.6 mV). Type of series: cell-based. The gist of the method: as §3
Series [28] is filed under the species Rattus norvegicus. Nature of the series: Inhibition of Na+ channel in rat embryonic cortical neurons assessed as slow inactivation at 20 uM by whole cell voltage clamp technique. The gist of the method: as §4
In series [29] the test system is CAD. Nature of the series: Inhibition of Na+ channel in mouse CAD cells assessed as fast inactivation by whole cell voltage clamp technique. The format is cell-based. The gist of the method:
as §3

The subject of series [30] is Rattus norvegicus. Put plainly: Anticonvulsant activity against po dosed albino Sprague-Dawley rat after 2 hrs by maximal electroshock seizure test. The format is functional. The gist of the method:
as §2

For series [31], the species on record is Rattus norvegicus. Put plainly: Inhibition of Na+ channel in rat embryonic cortical neurons assessed as fast inactivation at 20 uM by whole cell voltage clamp technique (reference value: -53.9 +/- 1.2 mV). The gist of the method: as §4
Series [32] has as its system Mus musculus. Put plainly: Anticonvulsant activity against ip dosed albino CF1 mouse after 2 hrs by 6 Hz psychomotor seizure test. The format is functional.
Series [33] relates to Mus musculus. Nature of the series: Anticonvulsant activity against ip dosed albino CF1 mouse after 0.5 to 2 hrs by maximal electroshock seizure test. Type of series: functional.
Series [34] concerns Mus musculus. Put plainly: Anticonvulsant activity against ip dosed albino CF1 mouse after 0.25 to 1 hr by maximal electroshock seizure test. The format is functional.
A short description of series [35]: Toxicity in ip dosed albino Sprague-Dawley rat assessed as behavioral toxicity after 0.25 to 0.5 hrs. The format is organism-based. To be noted: in vivo. An outline of the steps: as §1
Series [36] has as its system Mus musculus. Nature of the series: Anticonvulsant activity against ip dosed albino CF1 mouse after 0.25 to 2 hrs by subcutaneous pentylenetetrazol test. Type of series: functional.
Series [37] has as its system Mus musculus. Nature of the series: Anticonvulsant activity against ip dosed albino CF1 mouse after 0.5 to 4 hrs by 6 Hz psychomotor seizure test. The format is functional.
Series [38] deals with Rattus norvegicus. Nature of the series: Anticonvulsant activity against ip dosed albino Sprague-Dawley rat after 0.25 to 0.5 hrs by maximal electroshock seizure test. Type of series: functional. An outline of the steps:
as §2

Series [39] relates to Mus musculus. Put plainly: Anticonvulsant activity against ip dosed albino CF1 mouse after 0.25 to 4 hrs by maximal electroshock seizure test. Type of series: functional.

Calls of active or inactive are those of the source. The calls are words filed in the database; no cut-off is given here. A value given as a limit tells only on which side of the number the result lay.

For the compound `COC(=O)c1cccc(-c2ccc(CN)cc2)c1.Cl`, the TD50 (as a rule, the dose at which the toxic effect under study appears in half of the subjects) in series [1] is above 30 mg/kg; in [2], above 30 mg/kg; in series [4] it was 100 mg/kg. Besides, the median effective dose (ED50) (in general, the midpoint of the dose-response relation) in [3] was 100 mg/kg; in [5], above 300 mg/kg; in [6], above 30 mg/kg; in series [7], above 30 mg/kg.
On to `Cl.NCc1ccc(-c2ccccc2)cc1`, for which the ED50 in series [8] was 100 mg/kg; in series [9], 30 mg/kg; in series [11], above 300 mg/kg; in [6], above 30 mg/kg; in [7] it was above 30 mg/kg. Further, the TD50 is above 30 mg/kg in series [1], above 100 mg/kg in series [10] and above 30 mg/kg in series [2].
On to `Cl.NCc1ccc(-c2ccc(F)cc2)cc1`, for which the values for the TD50 in series [1], in series [10] and in series [2] were above 30 mg/kg, above 50 mg/kg and above 30 mg/kg, respectively. Also, the ED50 in [12] is below 100 mg/kg; in series [13] it was 50 mg/kg; in series [6], above 30 mg/kg; in [7] it was above 30 mg/kg; in series [14], above 50 mg/kg.
Regarding `COc1cccc(-c2ccc(CN)cc2)c1.Cl`, the values for the TD50 in series [1], in series [10] and in series [2] were above 30 mg/kg, above 100 mg/kg and above 30 mg/kg, respectively. Besides, the median effective dose (ED50) in [15] was 100 mg/kg; in series [11] it was above 100 mg/kg; in series [16], below 100 mg/kg; in series [6], above 30 mg/kg; in series [7], above 30 mg/kg.
In the case of `Cl.NCc1ccc(-c2cccc(OC(F)(F)F)c2)cc1`, the TD50 was 81 mg/kg in series [17], 72 mg/kg in [18] and above 500 mg/kg in series [2]. In addition, the IC50 – broadly, the point on the concentration scale where inhibition reaches its midpoint – in series [19] amounted to 2700 nM. Moreover, the “Ratio TD50/ED50” value in series [20] was above 57. For the same compound, the V1/2 in series [21] was 11.2 mV; in series [27] it was 26.5 mV; in [31], -69.6 mV. Moreover, the ED50 in series [15] came to 43 mg/kg; in series [3], 25 mg/kg; in series [24] it was 81 mg/kg; in series [26], 16 mg/kg; in series [30], 8.7 mg/kg. For the same compound, the inhibition result in series [22], in series [23], in series [25] and in series [29] was “inactive” in each case. Also, the inhibition entry in [28] is “Active”.
Consider `Cl.NCc1ccc(-c2ccc(OC(F)(F)F)cc2)cc1`, for which the TD50 is above 30 mg/kg in series [1], above 50 mg/kg in series [10] and above 30 mg/kg in series [2]. The ED50 in series [32] was below 100 mg/kg; in [33] it was 50 mg/kg; in series [6], above 30 mg/kg; in [7], above 30 mg/kg; in series [14], above 50 mg/kg.
As to `Cl.NCc1ccc(-c2cccc(Cl)c2)cc1`, the ED50 was below 100 mg/kg in series [34]; below 100 mg/kg in series [36]; below 100 mg/kg in series [37]; 65 mg/kg in [38]; above 30 mg/kg in series [6]. The TD50 in [35] is 65 mg/kg; in [10], above 100 mg/kg; in [2] it was above 30 mg/kg.
For `Cl.NCc1ccc(-c2ccc(Cl)cc2)cc1`, the ED50 is above 50 mg/kg in [39]; below 100 mg/kg in series [12]; above 30 mg/kg in series [6]; above 30 mg/kg in series [7]; above 50 mg/kg in series [14]. Further, the values for the TD50 in series [1], in [10] and in [2] were above 30 mg/kg, above 50 mg/kg and above 30 mg/kg, respectively.

(Values after ChEMBL document CHEMBL2401663, “(Biphenyl-4-yl)methylammonium chlorides: potent anticonvulsants that modulate Na+ currents” (J Med Chem, 2013).)
